{"source": "paper PMC7048620", "about": "(Nature microbiology, 2020)", "key": {"FtsZ-FtsA co-filaments [1]": {"target": "T1, FtsZ-FtsA co-filaments (Escherichia coli, UniProt P0A9A6+P0ABH0)", "T1 sequence (P0ABH0 1-420)": "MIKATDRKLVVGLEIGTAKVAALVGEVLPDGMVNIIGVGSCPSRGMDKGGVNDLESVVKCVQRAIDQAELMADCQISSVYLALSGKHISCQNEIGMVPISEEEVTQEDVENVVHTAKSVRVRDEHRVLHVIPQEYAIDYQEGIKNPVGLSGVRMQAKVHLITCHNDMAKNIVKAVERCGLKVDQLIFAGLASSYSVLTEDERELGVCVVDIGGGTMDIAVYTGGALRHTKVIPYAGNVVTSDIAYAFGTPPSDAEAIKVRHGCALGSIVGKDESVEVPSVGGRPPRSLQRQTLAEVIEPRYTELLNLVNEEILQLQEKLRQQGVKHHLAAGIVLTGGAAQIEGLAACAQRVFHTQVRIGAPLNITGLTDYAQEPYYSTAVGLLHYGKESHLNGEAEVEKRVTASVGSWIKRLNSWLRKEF", "T1 sequence (P0A9A6 1-383 partner)": "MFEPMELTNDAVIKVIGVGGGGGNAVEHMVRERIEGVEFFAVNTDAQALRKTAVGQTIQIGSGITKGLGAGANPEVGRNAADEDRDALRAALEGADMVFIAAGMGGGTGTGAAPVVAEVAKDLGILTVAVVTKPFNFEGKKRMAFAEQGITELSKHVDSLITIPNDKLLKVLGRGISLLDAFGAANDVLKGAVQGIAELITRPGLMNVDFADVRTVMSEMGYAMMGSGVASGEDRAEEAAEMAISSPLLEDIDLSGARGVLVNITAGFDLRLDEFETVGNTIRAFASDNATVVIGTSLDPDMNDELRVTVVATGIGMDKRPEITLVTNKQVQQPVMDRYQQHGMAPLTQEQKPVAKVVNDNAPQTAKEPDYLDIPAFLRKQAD", "experiment": "Single molecule diffusion and confinement time analysis on supported bilayers", "settings": "Cy5-labelled single molecules in presence of Alexa488-FtsZ pattern, Gaussian fit", "method_in_brief": "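FtsA (0.45-0.6 μM) and FtsZ (1.5-1.8 μM) with 4 mM ATP/GTP formed steady-state patterns on supported membranes. Unlabelled His-tagged FtsN cytoplasmic peptide (1 μM) was added from solution with 10-20 pM Cy5-labelled peptide (wild-type or variant). TIRF tracking ran at 10 Hz. Diffusion-coefficient density distributions were fitted with a Gaussian (FtsZ, FtsA) or a double Gaussian (FtsN).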"}, "[2]": {"experiment": "Sedimentation velocity analytical ultracentrifugation", "format": "physicochemical, Escherichia coli", "method_in_brief": "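Full-length FtsN was loaded at 9-20 μM and read by Rayleigh interference and 280 nm absorbance. Alexa488-FtsA was loaded at 4 μM and read at 495 nm. c(s) distributions came from least-squares boundary modelling.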"}, "FtsZ-FtsA co-filaments [3]": {"target": "T1, FtsZ-FtsA co-filaments", "experiment": "FRAP on supported lipid membranes", "settings": "mean±SD", "method_in_brief": "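Treadmilling patterns were formed on supported lipid membranes with 0.2 mol-% tris-Ni-NTA or 1 mol-% mono-Ni-NTA, using FtsA (0.45-0.6 μM) and FtsZ (1.5-1.8 μM) in 50 mM Tris-HCl pH 7.4, 150 mM KCl, 5 mM MgCl2 with 4 mM ATP/4 mM GTP. His-tagged FtsN cytoplasmic peptide went onto tris-Ni-NTA membranes. A ~15 μm x 15 μm area was bleached and imaged at 2 s/frame; a mono-exponential fit gave the half-time.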"}, "[4]": {"target": "FtsZ-FtsA co-filaments on supported lipid membranes (E. coli) (UniProt P0A9A6)", "experiment": "single-molecule tracking by TIRF microscopy on supported lipid bilayers"}, "[5]": {"target": "FtsZ-FtsA co-filaments on supported lipid membranes (E. coli) (UniProt P0A9A6)", "experiment": "TIRF microscopy of purified proteins on supported lipid bilayers"}, "FtsA [6]": {"target": "T2, FtsA (Escherichia coli, UniProt P0ABH0)", "T2 sequence (P0ABH0 1-420)": "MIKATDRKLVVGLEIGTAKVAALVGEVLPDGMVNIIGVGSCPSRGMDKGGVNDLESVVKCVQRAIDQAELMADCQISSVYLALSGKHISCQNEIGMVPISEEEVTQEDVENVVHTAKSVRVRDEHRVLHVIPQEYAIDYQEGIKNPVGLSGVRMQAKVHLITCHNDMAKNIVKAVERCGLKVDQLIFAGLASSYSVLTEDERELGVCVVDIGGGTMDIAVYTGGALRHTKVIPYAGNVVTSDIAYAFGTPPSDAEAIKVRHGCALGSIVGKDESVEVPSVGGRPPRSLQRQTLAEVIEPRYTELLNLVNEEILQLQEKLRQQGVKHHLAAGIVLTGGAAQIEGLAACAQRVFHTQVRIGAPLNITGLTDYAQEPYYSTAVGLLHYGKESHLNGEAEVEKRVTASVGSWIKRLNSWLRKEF", "format": "binding", "settings": "MST"}, "FtsA [7]": {"target": "T3, FtsA (E. coli, UniProt P0ABH0 1-420)", "T3 sequence": "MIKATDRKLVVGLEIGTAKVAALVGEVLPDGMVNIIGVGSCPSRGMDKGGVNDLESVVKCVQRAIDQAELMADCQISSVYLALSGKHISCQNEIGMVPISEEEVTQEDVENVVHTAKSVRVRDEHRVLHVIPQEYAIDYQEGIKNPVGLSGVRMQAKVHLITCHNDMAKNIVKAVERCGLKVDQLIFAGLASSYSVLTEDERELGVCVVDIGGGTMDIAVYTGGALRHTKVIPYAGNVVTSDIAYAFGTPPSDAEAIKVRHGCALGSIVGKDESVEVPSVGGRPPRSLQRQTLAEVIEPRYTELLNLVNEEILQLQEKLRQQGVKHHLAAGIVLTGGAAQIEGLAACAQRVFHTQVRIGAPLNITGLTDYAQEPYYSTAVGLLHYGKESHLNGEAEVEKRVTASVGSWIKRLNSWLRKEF", "experiment": "MST"}, "FtsA [8]": {"target": "T3, FtsA", "experiment": "MST", "remark": "listed apart in the source"}, "FtsA [9]": {"target": "T3, FtsA", "experiment": "TIRF microscopy of purified proteins on supported lipid bilayers"}, "[10]": {"target": "the molecule itself", "experiment": "single-molecule tracking by TIRF microscopy on supported lipid bilayers"}}, "note": "Like-named read-outs stand apart in the source and are kept apart here."}
{"molecule": "FtsA: E. coli FtsA (UP P0ABH0), membrane anchor of FtsZ, purified", "values": [{"measurement": "diffusion coefficient (Dcoef) of single trajectories", "setting": "FtsZ-FtsA co-filaments [1]", "value": "0.0016 ± 0.0003", "unit": "μm^2/s"}, {"measurement": "sedimentation coefficient, main peak", "setting": "[2]; AlexaFluor488-FtsA in the absence of FtsN, n=2", "value": "~ 2 S"}]}
{"molecule": "CCCCCCCC/C=C\\CCCCCCCC(=O)OC[C@H](COP(=O)(O)OCCNS(=O)(=O)c1ccc(-c2c3ccc(=[N+](CC)CC)cc-3oc3cc(N(CC)CC)ccc23)c(S(=O)(=O)[O-])c1)OC(=O)CCCCCCC/C=C\\CCCCCCCC", "note": "[rhodamine-PE, 1,2-dioleoyl-sn-glycero-3-phosphoethanolamine-N-(lissaminerhodamine B sulfonyl)]", "values": [{"measurement": "half-time of fluorescence recovery Ƭ0.5, + FtsA/Z", "setting": "FtsZ-FtsA co-filaments [3]; after FtsA and FtsZ added", "value": "17.7 ± 0.2", "unit": "s"}, {"measurement": "half-time of fluorescence recovery Ƭ0.5, alone", "setting": "FtsZ-FtsA co-filaments [3]; without FtsA and FtsZ", "value": "12.8 ± 3.4", "unit": "s"}]}
{"molecule": "FtsZ: E. coli tubulin-related GTPase FtsZ (UP P0A9A6), purified, fluorescently labelled", "values": [{"measurement": "diffusion coefficient (Dcoef) of single trajectories", "setting": "FtsZ-FtsA co-filaments [1]", "value": "below 1x10^-4 μm^2/s"}]}
{"molecule": "FtsN_(cyto)His, cytoplasmic peptide of FtsN", "values": [{"measurement": "confinement time", "setting": "[4]", "value": 0.41, "unit": "s"}, {"measurement": "frequency of confinement events relative to FtsN (cyto-DDEE)His", "setting": "[4]", "value": 3, "unit": "fold"}, {"measurement": "colocalization efficiency with FtsZ (Pearson correlation coefficient)", "setting": "[5]", "value": 0.62}]}
{"molecule": "Full-length FtsN (His6) (natural protein) MAQRDYVRRSQPAPSRRKKSTSRKKQRNLPAVSPAMVAIAAAVLVTFIGGLYFITHHKKEESETLQSQKVTGNGLPPKPEERWRYIKELESRQPGVRAPTEPSAGGEVKTPEQLTPEQRQLLEQMQADMRQQPTQLVEVPWNEQTPEQRQQTLQRQRQAQQLAEQQRLAQQSRTTEQSWQQQTRTSQAAPVQAQPRQSKPASSQQPYQDLLQTPAHTTAQSKPQQAAPVARAADAPKPTAEKKDERRWMVQCGSFRGAEQAETVRAQLAFEGFDSKITTNNGWNRVVIGPVKGKENADSTLNRLKMAGHTNCIRLAAGG", "values": [{"measurement": "interaction with FtsA at high salt", "setting": "FtsA [6]; 300 mM KCl", "value": "significantly weaker"}, {"measurement": "interaction with FtsA in solution", "setting": "FtsA [6]; Alexa647-FtsA titrated with peptide or protein, n=3", "value": "Binding was observed"}, {"measurement": "Kd", "setting": "FtsA [7]", "value": "734 ± 23", "unit": "nM"}, {"measurement": "sedimentation coefficient, second main peak", "setting": "[2]; 16 μM in 3.72 mM DDM, Raleigh interference, n=3, compatible with dimers", "value": "5.2 ± 0.1", "unit": "S"}, {"measurement": "sedimentation coefficient, first main peak", "setting": "[2]; 16 μM in 3.72 mM DDM, Raleigh interference, n=3, compatible with monomers", "value": "4.1 ± 0.1", "unit": "S"}, {"measurement": "Kd", "setting": "FtsA [8]", "value": "250 ± 51", "unit": "nM"}]}
{"molecule": "FtsZ (natural protein) MFEPMELTNDAVIKVIGVGGGGGNAVEHMVRERIEGVEFFAVNTDAQALRKTAVGQTIQIGSGITKGLGAGANPEVGRNAADEDRDALRAALEGADMVFIAAGMGGGTGTGAAPVVAEVAKDLGILTVAVVTKPFNFEGKKRMAFAEQGITELSKHVDSLITIPNDKLLKVLGRGISLLDAFGAANDVLKGAVQGIAELITRPGLMNVDFADVRTVMSEMGYAMMGSGVASGEDRAEEAAEMAISSPLLEDIDLSGARGVLVNITAGFDLRLDEFETVGNTIRAFASDNATVVIGTSLDPDMNDELRVTVVATGIGMDKRPEITLVTNKQVQQPVMDRYQQHGMAPLTQEQKPVAKVVNDNAPQTAKEPDYLDIPAFLRKQAD", "values": [{"measurement": "binding result", "setting": "FtsA [9]", "value": "binds"}, {"measurement": "binding result", "setting": "[10]", "value": "binds"}]}
